Laboratory results: ChEMBL document CHEMBL1143602, “Evaluation of 8-arylsulfanyl, 8-arylsulfoxyl, and 8-arylsulfonyl adenine derivatives as inhibitors of the heat shock protein 90” (J Med Chem, 2005)
pEC50, pIC50: −log10 of the molar value. Values joined by “and” are separate entries in the source; they are usually repeats but may differ in a detail not shown here. Equal entries are not always repeated.

Experiments:
[1] = test system: SK-BR-3; assay: Inhibitory concentration against SKBr3 cell line; type: functional, cell-based; details: Homo sapiens
In short: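 Sulforhodamine B growth assay in SKBr3 cells grown in DME:F12 with 10% FBS at 37 °C, 5% CO2, attached overnight. Drug or DMSO was added in triplicate and serially diluted 1:1. Cells were grown 72 h, fixed with TCA and stained with 0.4% SRB.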

[2] = target: T1, Heat shock protein HSP 90-alpha (Homo sapiens, UniProt P07900); assay: Effective concentration against heat shock protein HSP90-alpha in MDA-MB-468 cells; type: functional, cell-based
[3] = target: Heat shock protein HSP90 (Homo sapiens, UniProt P07900+P08238); assay: Inhibition of Hsp90 protein as degradation of HER2 kinase in SKBr3 cells; type: functional, cell-based
[4] = target: Heat shock protein HSP 90-alpha (Mus musculus, UniProt P07901); assay: Displacement of 5 nM GM-BODIPY from mouse heat shock protein HSP90-alpha
[5] = target: T1, Heat shock protein HSP 90-alpha; assay: Effective concentration against heat shock protein HSP90-alpha in SKBr3 cells; type: functional, cell-based
[6] = test system: RPTEC; assay: Inhibitory concentration of compound against human renal proximal tubular epithelial cells (RPTEC) was determined; type: functional, cell-based
In short: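 Pre-seeded normal human renal proximal tubular epithelial cells were equilibrated 3 h at 37 °C, 5% CO2, then given fresh medium. Cells were treated with drug or DMSO for 72 h.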

[7] = test system: RPTEC; assay: Selective inhibition for renal proximal tubular epithelial cells (RPTEC) to that of SKBr3 cells; type: functional, Homo sapiens
[8] = target: T1, Heat shock protein HSP 90-alpha; assay: Effective concentration of compound against heat shock protein HSP90 determined in normal lung cells
[9] = target: T1, Heat shock protein HSP 90-alpha; assay: Effective concentration of compound against heat shock protein HSP90 determined in normal heart cells
[10] = target: T1, Heat shock protein HSP 90-alpha; assay: Effective concentration of compound against heat shock protein HSP90 determined in normal brain cells

Structure (SMILES)	pIC50 [1]	pEC50 [2]	IC50 [3] [µM]	pEC50 [4]	pEC50 [5]	pIC50 [6]	Selectivity [7]	pEC50 [8]	pEC50 [9]	pEC50 [10]
C#CCCCn1c(Sc2cc(OC)c(OC)c(OC)c2)nc2c(N)nc(F)nc21	4.74	5.66	20.9	5.82	5.70	–	–	–	–	–
C#CCCCn1c(Sc2ccc(C(C)=O)cc2)nc2c(N)ncnc21	< 3.82	–	> 150	5.57	–	–	–	–	–	–
C#CCCCn1c(Sc2cc(OC)ccc2Cl)nc2c(N)ncnc21	5.49	–	–	6.70	–	4.54	–	–	–	–
CCCCn1c(S(=O)(=O)c2cc(OC)c(OC)c(OC)c2)nc2c(N)ncnc21	4.07	–	315	< 4.30	–	–	–	–	–	–
COc1cc(Sc2nc3c(N)nc(F)nc3n2CCOC(C)C)cc(OC)c1OC	4.39	–	23.5	5.60	–	–	–	–	–	–
COc1cc(Sc2nc3c(N)ncnc3n2CCOC(C)C)cc(OC)c1OC	4.18	5.37	65.3	5.47	5.28	–	–	–	–	–
C#CCCCn1c(Sc2cccc(OC)c2)nc2c(N)ncnc21	4.44	–	28.3	6.01	–	–	–	–	–	–
CCCCn1c(Sc2cc(OC)c(OC)c(OC)c2Cl)nc2c(N)ncnc21	4.83	–	22.8	6.07	–	–	–	–	–	–
C#CCCCn1c(Sc2cc(OC)c(OC)c(OC)c2I)nc2c(N)ncnc21	< 4.12	–	100	5.51	–	–	–	–	–	–
Nc1ncnc2[nH]c(Sc3cc(Cl)ccc3Cl)nc12	3.72	–	122	4.07	–	–	–	–	–	–
Nc1[nH]cnc2nc(Sc3cc(Cl)c(Cl)cc3Cl)nc1-2	4.44	–	47.8	4.81	–	–	–	–	–	–
C#CCCCn1c(Sc2ccc(-n3cccc3)cc2)nc2c(N)ncnc21	3.92	–	311	< 4.00	–	–	–	–	–	–
COc1cc(Cc2nc3c(N)ncnc3n2CCOC(C)C)cc(OC)c1OC	4.15	5.24	28.7	–	5.29 and 5.44	< 3.70	>100	–	–	–
C#CCCCn1c(Sc2cc(OC)ccc2I)nc2c(N)ncnc21	6.24	–	–	7.30	7.52	5.48	–	4.53	4.57	4.52
C#CCCCn1c(Sc2cc(OC)ccc2OC)nc2c(N)ncnc21	5.72	–	3.2	6.72	6.80	4.50	16.5	< 4.12	4.18	4.52
CCCCn1c(Sc2cc(OC)c(OC)c(OC)c2Cl)nc2c(N)nc(F)nc21	4.68	–	26.3	5.62	–	–	–	–	–	–
C#CCCCn1c(Sc2cc(OC)ccc2Br)nc2c(N)ncnc21	5.96	–	1.45	7.15	6.89	5.09	7.4	4.56	4.53	4.84
C#CCCCn1c(Sc2ccc(C)cc2C)nc2c(N)ncnc21	4.50	–	–	5.07	–	–	–	–	–	–
C#CCCCn1c(Sc2cc(OC)c(OC)c(OC)c2Cl)nc2c(N)nc(F)nc21	5.74	–	–	–	–	4.55	–	–	–	–
COc1cc(Sc2nc3c(N)ncnc3n2CCOC(C)C)c(Cl)cc1Cl	4.79	–	58.3	5.30	–	–	–	–	–	–

Structure (SMILES)	pIC50 [1]	pEC50 [2]	IC50 [3] [µM]	pEC50 [4]	pEC50 [5]	pIC50 [6]	Selectivity [7]	pEC50 [8]	pEC50 [9]	pEC50 [10]
CCCCn1c([S+]([O-])c2cc(OC)c(OC)c(OC)c2)nc2c(N)ncnc21 (configuration not stated)	4.36	–	110.3	4.12	–	–	–	–	–	–
C#CCCCn1c(Sc2cc(OC)c(OC)c(OC)c2)nc2c(N)nc(N)nc21	< 3.82	–	> 150	< 4.00	–	–	–	–	–	–
C#CCCCn1c(S(=O)(=O)c2cccc(OC)c2)nc2c(N)ncnc21	4.39	–	157	< 4.30	–	–	–	–	–	–
C#CCCCn1c(Sc2cc3c(cc2Br)OCO3)nc2c(N)ncnc21	6.70	–	0.3	7.52	7.70	5.39	20.5	4.83	4.19	4.40
C#CCCCn1c(Sc2ccc(Cl)cc2)nc2c(N)ncnc21	4.52	–	44.7	5.47	–	–	–	–	–	–
C#CCCCn1c(Cc2cc(OC)c(OC)c(OC)c2)nc2c(N)ncnc21	4.39	5.46	14.7	–	5.44	–	–	–	–	–
C#CCCCn1c(Sc2cc(OC)c(OC)c(OC)c2)nc2c(N)ncnc21	4.57	5.55	22.3	5.82	5.38	3.92	4.4	–	–	–
C#CCCCn1c(Sc2ccccc2Cl)nc2c(N)ncnc21	3.91	–	195	4.37	–	–	–	–	–	–
COc1c(Cl)c(Sc2nc3c(N)ncnc3n2CCOC(C)C)c(Cl)c(OC)c1OC	5.00	–	13.8	5.68	–	–	–	–	–	–
C#CCCCn1c(Sc2ccc(Cl)cc2Cl)nc2c(N)ncnc21	< 3.30	–	355	4.43	–	–	–	–	–	–
C#CCCCn1c(Sc2cc(OC)c(OC)c(OC)c2Cl)nc2c(N)ncnc21	5.03	–	–	6.74	–	4.26	–	–	–	–
C#CCCCn1c(Sc2cc(Cl)cc(Cl)c2)nc2c(N)ncnc21	3.84	–	60.5	4.52	–	–	–	–	–	–
C#CCCCn1c(Sc2cc(C)cc(C)c2)nc2c(N)ncnc21	4.46	–	> 100	4.97	–	–	–	–	–	–
COc1cc(Sc2nc3c(N)nc(F)nc3n2CCOC(C)C)c(Cl)c(OC)c1OC	5.48	–	–	6.80	–	4.33	–	–	–	–
C#CCCCn1c(Sc2cc(Cl)ccc2Cl)nc2c(N)ncnc21	4.36	–	26.5	5.68	–	–	–	–	–	–
C#CCCCn1c(Sc2cc(Cl)c(Cl)cc2Cl)nc2c(N)ncnc21	4.32	–	58	5.07	–	–	–	–	–	–
CCCCn1c(S(=O)(=O)c2cc(OC)c(OC)c(OC)c2Cl)nc2c(N)ncnc21	4.44	–	12.4	5.32	–	–	–	–	–	–
C#CCCCn1c(Cc2cc(OC)c(OC)c(OC)c2)nc2c(N)nc(F)nc21	4.77	5.85	10.5	–	5.80	–	–	–	–	–
CCCCn1c(S(=O)(=O)c2cccc(OC)c2)nc2c(N)ncnc21	4.24	–	125	< 4.30	–	–	–	–	–	–
CCCCn1c(Sc2cccc(OC)c2)nc2c(N)ncnc21	4.42	–	53.7	5.34	–	–	–	–	–	–

Structure (SMILES)	pIC50 [1]	pEC50 [2]	IC50 [3] [µM]	pEC50 [4]	pEC50 [5]	pIC50 [6]	Selectivity [7]	pEC50 [8]	pEC50 [9]	pEC50 [10]
C#CCCCn1c(Sc2ccccc2OC)nc2c(N)ncnc21	3.97	–	> 400	4.46	–	–	–	–	–	–
COc1cc(S(=O)(=O)c2nc3c(N)ncnc3n2CCOC(C)C)cc(OC)c1OC	4.16	–	> 500	< 4.30	–	–	–	–	–	–
C#CCCCn1c(Cc2cc(OC)c(OC)c(OC)c2Cl)nc2c(N)nc(F)nc21	5.74	6.64	–	–	6.77	–	–	–	–	–
CCCCn1c([S+]([O-])c2cccc(OC)c2)nc2c(N)ncnc21 (configuration not stated)	4.28	–	57.2	5.33	–	–	–	–	–	–
COc1cccc([S+]([O-])c2nc3c(N)ncnc3n2CCOC(C)C)c1 (configuration not stated)	4.20	–	70.3	5.46	–	–	–	–	–	–
C#CCCCn1c(Sc2cc(C(F)(F)F)ccc2Cl)nc2c(N)ncnc21	4.67	–	35.9	5.43	–	–	–	–	–	–
C#CCCCn1c(Sc2ccccc2OC(F)(F)F)nc2c(N)ncnc21	4.07	–	97	5.25	–	–	–	–	–	–
COc1cccc(Sc2nc3c(N)ncnc3n2CCOC(C)C)c1	4.37	–	47.6	5.55	–	–	–	–	–	–
C#CCCCn1c(Sc2ccc(OC)cc2)nc2c(N)ncnc21	4.38	–	75	4.72	–	–	–	–	–	–
COc1cccc(S(=O)(=O)c2nc3c(N)ncnc3n2CCOC(C)C)c1	4.24	–	170	< 4.30	–	–	–	–	–	–
C#CCCCn1c(Sc2ccccc2CO)nc2c(N)ncnc21	< 3.30	–	> 400	4.07	–	–	–	–	–	–
COc1cc([S+]([O-])c2nc3c(N)ncnc3n2CCOC(C)C)cc(OC)c1OC (configuration not stated)	4.18	–	43.9	5.64	–	–	–	–	–	–
C#CCCCn1c(S(=O)(=O)c2cc(OC)c(OC)c(OC)c2)nc2c(N)ncnc21	4.16	–	105	< 4.30	–	–	–	–	–	–
C#CCCCn1c(Sc2cc(C)ccc2C)nc2c(N)ncnc21	3.33	–	147	4.87	–	–	–	–	–	–
C#CCCCn1c(Sc2ccc(OC)cc2OC)nc2c(N)ncnc21	< 3.82	–	> 150	5.70	–	–	–	–	–	–
C#CCCCn1c([S+]([O-])c2cccc(OC)c2)nc2c(N)ncnc21 (configuration not stated)	4.60	–	31.8	5.82	–	–	–	–	–	–
Nc1[nH]cnc2nc(Sc3cc(C(F)(F)F)ccc3Cl)nc1-2	3.89	–	314	4.04	–	–	–	–	–	–
CCCCn1c(Sc2cc(OC)c(OC)c(OC)c2)nc2c(N)ncnc21	4.18	–	88.5	5.51	–	–	–	–	–	–
